Measurements from different studies.
Each line is one published result; the experiments were not run side by side.
EGFR A750P/del747-749: Epidermal growth factor receptor (EGFR, Homo sapiens, UniProt P00533, A750P/del747-749)
EGFR del747-750/T751S: Epidermal growth factor receptor (EGFR, Homo sapiens, UniProt P00533, del747-750/T751S)
EGFR G719C: Epidermal growth factor receptor (EGFR, Homo sapiens, UniProt P00533, G719C)
EGFR G719S: Epidermal growth factor receptor (EGFR, Homo sapiens, UniProt P00533, G719S)
EGFR del752-759: Epidermal growth factor receptor (EGFR, Homo sapiens, UniProt P00533, del752-759)
EGFR T790M: Epidermal growth factor receptor (EGFR, Homo sapiens, UniProt P00533, T790M)
EGFR L858R: Epidermal growth factor receptor (EGFR, Homo sapiens, UniProt P00533, L858R)
EGFR: Epidermal growth factor receptor (EGFR, Homo sapiens, UniProt P00533)

SMILES	target	assay	conditions	remaining binding [%]
C[C@H](c1ccnc(Nc2nc3ccc(-c4cc(N(C)C)ncn4)cc3[nH]2)c1)N1CCN(C(=O)CC(F)(F)F)CC1	EGFR A750P/del747-749	cell-free assay, competition with immobilised ligand	0.1 µM	89
CN(C)c1nccc(-c2cnc3ncccn23)n1	Epidermal growth factor receptor (EGFR, Homo sapiens, UniProt P00533, L861Q)	binding	1 µM	90
CN(C)c1ncnc(-c2ccc3nc(Nc4cc(CN5CCN(C(=O)CC(F)(F)F)CC5)ccn4)[nH]c3c2)c1Cl	EGFR del747-750/T751S	cell-free assay, competition with immobilised ligand	1 µM	88
O=C(Nc1c[nH]nc1C(=O)NC1CCNCC1)c1cc(F)cc(F)c1	EGFR G719C	binding, competition with immobilised ligand	1 µM	100
COc1cnc(Nc2cccc(S(N)(=O)=O)c2)nc1N1CCN(c2ccccc2)CC1	EGFR G719S	binding, competition with immobilised ligand	1 µM	100
Cc1cnc(Nc2ccc(C(=O)N3CCC(N4CCCC4)CC3)cc2)nc1-c1cc2ccccc2s1	EGFR del752-759	binding, competition with immobilised ligand	1 µM	84
CO[C@@H](C)c1c(Nc2ccc([C@H](N(C)C(=O)C3CCS(=O)(=O)CC3)C(F)(F)F)cc2)cnc2cc(Cl)nn12	EGFR T790M	cell-free assay, competition with immobilised ligand	1 µM	90
C[C@H]1CCN(c2nccc(-c3cnn4ncccc34)n2)C1	EGFR L858R	binding	1 µM	100
O=C(NCCCN1CCOCC1)c1ccc(Nc2ncc(Cl)c(-c3ccc(Cl)s3)n2)cc1	Epidermal growth factor receptor (EGFR, Homo sapiens, UniProt P00533, L858R/T790M)	binding, competition with immobilised ligand	1 µM	55
Cc1cnn2ncc(-c3ccnc(N(C)C)n3)c2c1	EGFR del752-759	binding	1 µM	100
O=C(c1ccc(Nc2nccc(-c3cc4ccccc4s3)n2)cc1)N1CCC(N2CCCC2)CC1	EGFR A750P/del747-749	binding, competition with immobilised ligand	1 µM	100
c1cnn2ncc(-c3ccnc(N4CCC45COC5)n3)c2c1	EGFR L858R	binding	1 µM	84
O=C(c1ccc(Nc2ncc(Cl)c(-c3cc4ccccc4s3)n2)cc1)N1CCC(N2CCCC2)CC1	EGFR	binding, competition with immobilised ligand	1 µM	90
CC1CCCN1c1nccc(-c2cnn3ncccc23)n1 (centres unmarked)	EGFR G719C	binding	1 µM	100
Nc1ncc2c(n1)-c1c([nH]c3ccc(C#CC4CC4)cc13)CCCC2	EGFR	binding, competition with immobilised ligand	1 µM	80
COc1cc(-c2cn(C3CCc4ccccc4N(CC(F)(F)F)C3=O)nn2)ccc1-n1ccc(C)n1 (centres unmarked)	EGFR T790M	cell-free assay, competition with immobilised ligand	1 µM	59
COc1cnc(Nc2cccc(S(N)(=O)=O)c2)nc1N1CCN(c2ccccc2)C(=O)C1	EGFR L858R	binding, competition with immobilised ligand	1 µM	100
Cn1nc(C(=O)NCc2ccc(C(=O)O)cc2)cc1-c1ccc2[nH]ccc2c1	EGFR	cell-free assay, competition with immobilised ligand	0.1 µM	100
O=C(NCCCN1CCOCC1)c1ccc(Nc2nccc(-c3cc4ccccc4s3)n2)cc1	EGFR del747-750/T751S	binding, competition with immobilised ligand	1 µM	100
C[C@@]1(Cc2ccc(C#N)cc2)C(=O)N(c2cc(Cl)cc(Cl)c2)c2ncc(C(=O)NC3(c4nc(C5CCC5)no4)CC3)n21	Epidermal growth factor receptor (EGFR, Homo sapiens, UniProt P00533, del747-752/P753S)	cell-free assay, competition with immobilised ligand	1 µM	58
CN(c1nccc(-c2cnn3ncccc23)n1)C1CC1	EGFR G719S	binding	1 µM	100
Cc1c(C(=O)O)cc(-c2ccc(C3CCNCC3)cc2)c2ccc(-c3ccc(C(F)(F)F)cc3)cc12	EGFR del747-750/T751S	cell-free assay, competition with immobilised ligand	1 µM	100
N[C@H]1CCN(c2nccc(-c3cnn4ncccc34)n2)C1	EGFR T790M	binding	1 µM	79
